Test results published in article PMC11324745 (Nature Communications, 2024).

How the values were obtained:
Brca1^Δ11;Δ11 MEFs = settings: cited from earlier work
[1] = tested on: DLD1 BRCA2-KO (BRCA2 -/-, null) cells; assay: Colony survival assay, DLD1 BRCA2-KO; type: cell-based; settings: DLD1 isogenic pair, vs BRCA2-WT
How it was run: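 Isogenic pairs (DLD1 in RPMI; HCT 116 in DMEM; each with 10% FBS, glutamine, non-essential amino acids) seeded in 24-well plates: 800 cells/well for BRCA-null and 200 cells/well for wild-type. Test compound exposure with medium changed every 2–3 days for 10–12 days. Fixed in water:ethanol:acetic acid 5:4:1, stained with 0.5% crystal violet for 2 h, colonies counted manually. Mean ± S.E.M.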

Brca1^cc/cc MEFs = assay: Colony survival assay, Brca1 cc/cc MEFs; type: cell-based, mouse; settings: vs Brca1-WT MEFs
Polθ-hel = Polθ-hel (Homo sapiens, UniProt O75417); settings: cited from earlier work
Chain of Polθ-hel (O75417 1-894): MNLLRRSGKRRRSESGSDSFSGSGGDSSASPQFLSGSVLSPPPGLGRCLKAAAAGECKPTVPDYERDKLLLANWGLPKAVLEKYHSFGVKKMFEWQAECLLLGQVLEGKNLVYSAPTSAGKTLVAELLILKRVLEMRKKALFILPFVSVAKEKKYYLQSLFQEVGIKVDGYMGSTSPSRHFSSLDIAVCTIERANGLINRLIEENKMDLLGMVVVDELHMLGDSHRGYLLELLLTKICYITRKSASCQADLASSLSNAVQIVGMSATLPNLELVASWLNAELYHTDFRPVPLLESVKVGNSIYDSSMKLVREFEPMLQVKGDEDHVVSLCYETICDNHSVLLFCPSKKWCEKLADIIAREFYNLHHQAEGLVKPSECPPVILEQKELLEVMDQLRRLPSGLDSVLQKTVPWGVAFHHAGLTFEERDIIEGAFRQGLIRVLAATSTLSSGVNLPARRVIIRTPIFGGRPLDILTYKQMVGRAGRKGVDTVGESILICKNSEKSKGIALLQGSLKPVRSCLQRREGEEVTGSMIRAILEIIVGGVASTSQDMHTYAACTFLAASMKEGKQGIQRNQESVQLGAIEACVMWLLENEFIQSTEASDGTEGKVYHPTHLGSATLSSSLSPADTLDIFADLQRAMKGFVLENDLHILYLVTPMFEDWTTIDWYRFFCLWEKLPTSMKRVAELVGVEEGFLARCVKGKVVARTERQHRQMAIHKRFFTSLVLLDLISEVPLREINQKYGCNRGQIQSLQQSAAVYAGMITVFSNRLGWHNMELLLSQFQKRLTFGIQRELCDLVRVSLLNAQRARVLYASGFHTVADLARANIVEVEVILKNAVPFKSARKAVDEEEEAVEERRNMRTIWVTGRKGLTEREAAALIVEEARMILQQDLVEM

BRCA1-deficient cells = settings: read-out: IC50 in BRCA1-deficient cells; cited from earlier work

Cc1cccc(N(C)C(=O)[C@@H]2[C@H](O)CCN2c2nc(C)cc(C(F)(F)F)c2C#N)c1 [ART558]
activity against Brca1 Δ11 MEFs (Brca1^Δ11;Δ11 MEFs): relatively modest activity

CO[C@@H]1[C@@H](OC(N)=O)[C@@H](O)[C@H](Oc2ccc3c(O)c(NC(=O)c4ccc(O)c(CC=C(C)C)c4)c(=O)oc3c2C)OC1(C)C [Novobiocin]
colony survival, killing of BRCA2-KO cells [1]: selective killing of BRCA2-KO cells at significantly higher concentrations
colony survival, killing of Brca1 cc/cc MEFs (Brca1^cc/cc MEFs): no preferential killing of these cells up to 10 μM
inhibition of Polθ-hel ssDNA binding (Polθ-hel): inhibits Polθ-hel ssDNA binding
IC50 (BRCA1-deficient cells): 50 to 100 µM
